In the library only some 4.4% were active in any assay of this set; here they are far more common.
HIF activator = HIF pathway transcriptional activators, primary screen, cell-based, U2OS HRE-luciferase, luminescence; U2OS HRE-luciferase reporter; normalized: DMSO 0%, desferrioxamine 100%; activation, % at 7.5 µM (by protocol); actives 0.32% (n = 300,000); AID 1910, 2009;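 active means mean activation of at least 10% of the iron chelator positive control signal, with at least half of replicates also reaching 10%; inconclusive means mean and replicate majority disagree about reaching 10%; inactive means mean and most replicates under 10%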
T cruzi repl = inhibitors of intracellular T. cruzi growth, primary screen, luminescence, NIH3T3 host cells; T. cruzi beta-gal in NIH3T3, 90 h; actives 1.4% (n = 300,000); inhibition, % (test concentration not listed);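 active means mean inhibition across valid replicates above about 55%, limit read from the data; inconclusive means mean below that limit but half or more replicates reach it; inactive means mean below it, under half of replicates reach it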;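 further: signal also drops with host cell toxicity which is not excluded here; 0% = plate median of DMSO wells and 100% = zero luminescence signal; higher percent means less beta-gal luminescence so fewer parasites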
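Assay system: NIH/3T3 fibroblasts plus reporter T. cruzi. Amount: NIH/3T3 cells, 5,000 per well. Buffer or medium: DMEM, 2% fetal bovine serum. Doses: compound pinned at 50 nL/well, DMSO. Schedule: ≥90 h infection period, 3 h prior cell attachment. Signal: luminescent β-galactosidase signal after 60 min lysis. Read-out: parasite load inhibition, %.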
Calb FLC = C. albicans growth inhibition with fluconazole, primary screen, CaCi-2 strain, Alamar Blue fluorescence. C. albicans CaCi-2 (fluconazole-resistant clinical isolate) + fluconazole, 48 h. growth inhibition, % (no concentration beside the values). actives 0.57% (n = 300,000);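 active means growth inhibition above about 58% in most replicates, limit read from the data, passing the limit was not always enough; inconclusive means exactly half the replicates above a set limit; inactive means most replicates below a set limit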;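 further: all wells also contain fluconazole at 8 µg/ml as a sub-toxic cotreatment; 0% = median of DMSO wells and 100% = median of geldanamycin control wells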
HSF1 activator = HSF-1 activators, primary screen, NIH3T3-HGL cells, MG132 stress, luminescence, single point | NIH3T3-HGL HSF-1 luciferase reporter, 8 h; 100% = twice DMSO control signal | activation, % at 9 µM | actives 1.7% (n = 300,000);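 active means mean replicate activation of at least 50% with a set share of replicates each reaching 50%; inconclusive means only one of those two conditions met; inactive means mean below 50% and too few replicates reaching it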;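 further: 0% = median of the neutral control wells and 100% = twice that signal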
HSF1 inh = HSF1 inhibitors in luciferase reporter cells, primary screen, cell-based, NIH3T3, luminescence. NIH3T3-HGL HSE-luciferase, MG132-induced, luminescence 8 h; active compounds read low. activity change, negative = inhibition, % at 7.5 µM (by protocol). actives 0.77% (n = 300,000);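 active means more than half of replicate wells show activity change below -50%, luminescence cut by over half; inconclusive means some wells, but at most half, below -50%; inactive means no replicate well below -50%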;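 further: luciferase reports HSF-1 transcriptional activity via heat shock element; 0% = median of DMSO wells and -100% = zero luminescence signal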
The depositor's hits bear a star; u = inconclusive; x = not tested or not shown.

SMILES | HIF activator | T cruzi repl | Calb FLC | HSF1 activator | HSF1 inh
CNC1=C([N+](=O)[O-])CC([N+](=O)[O-])=C(N2CCNCC2)N1C | 0 | -1 | -4 | -2 | 3
CC(C)N(C)S(=O)(=O)c1ccc(Cl)c(C(=O)O)c1 | 0 | 2 | -10 | -38 | -23
CC(=O)NC(Cc1ccccc1F)C(=O)NC1CCN(C(=O)NCc2ccccc2)CC1 (stereo not given) | 0 | -3 | -8 | -7 | -6
CCC(C)n1c(SCC(=O)NC(=O)Nc2ccc3c(c2)OCCO3)nc2ccccc2c1=O (stereo not given) | 0 | 66* | -10 | 54* | 24
NCC(c1ccc(Cl)cc1Cl)c1c[nH]c2ccccc12 (stereo not given) | 0 | -6 | 80* | -1 | 9
Cc1cccc(Cc2cnc(N3C(=N)SC(C)C3=O)s2)c1 (stereo not given) | 0 | 68* | 94* | 23 | 18
CCN(CC)CCNC(=O)c1ccc(NC(=O)/C=C/c2cc(OC)c(OC)c(OC)c2)cc1 | 0 | -6 | 66* | 8 | -2
CCn1c(C)c(Br)c(=O)c(C(=O)OC)c1-c1ccc(Cl)cc1 | -1 | 4 | 29 | 0 | -3
Clc1ccc(OCCOCCN2CCc3ccccc3C2)c(Cl)c1 | 0 | 59* | 1 | -12 | 0
CCC(C)[C@H](NC(=O)N1CCCCC1)C(=O)OC (stereo not given in full) | 0 | -10 | -19 | 7 | -1
Cc1coc(NC(=O)CSc2nc(-c3ccc(Cl)cc3)cc(C(F)(F)F)c2C#N)n1 | -2 | -12 | -6 | -76 | -69*
CCOc1ccccc1N1CCN(C(=S)NC(=O)C23CC4CC(CC(C4)C2)C3)CC1 | 404* | 14 | 7 | 13 | 6
Cc1ccc(N2CCN(S(=O)(=O)c3ccc(F)c(C)c3)CC2)c(C)c1 | 0 | 5 | 3 | -11 | 6
O=c1c2cc(Br)ccc2nc(-c2ccc([N+](=O)[O-])cc2)n1O | 0 | -1 | 110* | 11 | -6
COc1ccc(NC(=S)N(Cc2ccc(N(C)C)cc2)Cc2ccco2)cc1 | 1 | 23 | -29 | 91* | 68
N/C(=N\OC(=O)COc1ccc2ccccc2c1Br)c1ccncc1 | 3 | 56* | -4 | u | 42
CN(CC(=O)Nc1ccc(F)cc1)C(=O)COC(=O)c1cc(S(=O)(=O)N(C)C)ccc1N1CCCC1 | 1 | 0 | x | -74 | -68*
CN1C/C(=C/c2ccsc2)C(=O)/C(=C/c2ccsc2)C1 | 0 | 56* | 7 | 5 | -3
Cn1c(C(=O)NN)cc2cc(OCc3ccccc3)ccc21 | 0 | 5 | 3 | -86 | -84*
COc1ccc(/C=C/C(=O)c2ccc[nH]2)cc1OC | 2 | -5 | -7 | 62* | 33
CC(Cc1nnc(SCC(=O)O)n1N)c1ccccc1 (stereo not given) | -9 | -8 | -1 | -3 | 2
COC(=O)Nc1nnc(/C=C/c2ccc(OC)cc2)s1 | 1 | -13 | 8 | 40 | 10
O=Cc1cc(N=Nc2cccc(C(=O)O)c2)ccc1O | 0 | 1 | -20 | 9 | 6
Cc1cccc(N(C(=O)C(F)(F)F)C(C(=O)NC2CCCCC2)c2cccs2)c1 (stereo not given) | 0 | 59* | -9 | 16 | 11
Clc1ccc(C2=NN(c3ccccc3)C(c3ccco3)C2)cc1 (stereo not given) | 0 | 19 | -12 | 17 | 4
SMILES | HIF activator | T cruzi repl | Calb FLC | HSF1 activator | HSF1 inh
CC(C)(C)NC(=O)CN(C(=O)CCC(=O)Nc1nccs1)c1ccc2c(c1)OCCO2 | 0 | 0 | -8 | -15 | -5
O=C(O)Cc1c(C(=O)O)[nH]c2ccc(C(=O)O)cc12 | -1 | -9 | -4 | -7 | -4
CC(C)Oc1cccc(C(=O)C2CCCN(Cc3cnc(N4CCCC4)s3)C2)c1 (stereo not given) | 0 | 82* | -41 | 22 | 11
Cc1cc(C)nc(N/N=C/c2cc(Br)ccc2O)n1 | 34* | 11 | -3 | -6 | -2
CN(C)c1ccc(/C=C/c2cc[n+](C)cc2)cc1 | 0 | 85* | 16 | 5 | -5
Cc1ccc(Nc2ncc3c(n2)CC(C)CC3=O)c(C)c1 (stereo not given) | 1 | -10 | -23 | 59* | 27
O=C(Nc1ccccc1O)c1ccccc1O | 1 | 2 | 54 | 33 | 12
CCN(CC)C(=O)Cn1cnc2sc(C(=O)N3CCN(c4ccc(F)cc4)CC3)c(C)c2c1=O | 0 | 15 | -24 | -7 | 0
Cn1c(=O)c2c(nc(N/N=C/c3ccc(OC(=O)c4ccco4)cc3)n2Cc2ccc(F)cc2)n(C)c1=O | 0 | 4 | 37 | 56* | 23
CN(C)c1ccc(N=Nc2nc3ccccc3n2C)cc1 | -2 | 41 | 73 | -86 | -83*
Cc1ccc(/C=C/C(=O)Nc2ccc(S(=O)(=O)Nc3cc(C)nc(C)n3)cc2)cc1 | 0 | -3 | -4 | 64* | 39
Cc1cc(C)nc(NC(=S)Nc2cccc(F)c2)c1 | 4 | 4 | -5 | 26 | 14
COc1ccc2[nH]c(=O)c(CN(Cc3cccs3)S(=O)(=O)c3c(C)ccc4nsnc34)cc2c1 | -1 | 6 | u | -69 | -64*
COc1cccc(CC2(CO)CCCN(Cc3ccccc3-c3ccco3)C2)c1 (stereo not given) | 0 | 26 | -16 | -7 | -6
COc1cccc(-c2nnc(-c3ccco3)o2)c1 | 4 | -3 | 4 | 74* | 43
CC(C)Cc1ccc(CN2CCCC(NC(=O)CCN3CCCO3)C2)cc1 (stereo not given) | 0 | 51 | 88* | -4 | -5
COc1ccc(C2CC(=O)c3c(C)nc(N4CCN(Cc5ccccc5)CC4)nc3C2)cc1OC (stereo not given) | 0 | 55* | 9 | 10 | -3
C#CCOCCOCCOCCNc1nc(N2CCN(C(=O)C(Cc3ccc(O)cc3)n3cc(C(N)CC(C)C)nn3)CC2)nc(N2CCN(C(=O)C(Cc3cc4ccccc4[nH]3)n3cc(C(N)Cc4ccc(O)cc4)nn3)CC2)n1 (stereo not given) | 0 | -17 | 1 | 1 | -2
CCOc1ccc(CN(C)CCc2ccccn2)cc1 | -1 | 50 | -18 | 0 | -2
COc1ccc(-c2cc3c(=O)n(CC(=O)NCCCN4CCC(N5CCCCC5)CC4)ncn3n2)cc1 | 1 | 30 | x | -27 | -11
Cc1ccc(S(=O)(=O)N2c3ccccc3-c3c(ssc3=S)C2(C)C)cc1 | -1 | 55* | -8 | -2 | 0
CN1/C(=C\C=[N+](C)c2ccccc2)C(C)(C)c2ccccc21 | x | 64* | 105* | -5 | -5
Cc1cc2occ(CC(=O)N(C)CC(=O)Nc3cccc(F)c3)c2cc1C | 1 | -4 | -2 | 40 | 8
COC(=O)CSc1[nH]c2ccc(F)cc2c1[N+](=O)[O-] | 1 | -8 | 4 | -2 | 0
Cc1ccc(C(=O)c2oc3nc(C)cc(C)c3c2N)cc1 | 0 | -2 | 121* | 2 | -7
Cc1nn(-c2ccccc2)c(C)c1C(=O)Nc1nnc(-c2ccco2)o1 | 0 | -19 | 84* | 5 | 1
Cc1ccc(-c2nc(-c3ccncc3)no2)cc1Cl | 2 | -17 | -7 | 24 | 8
COc1ccccc1NC(=O)Nc1nc(CC(=O)N2CCN(c3ccccc3)CC2)cs1 | 0 | 7 | -13 | 62* | 34
